B2AR ag – activates human beta-2 adrenergic receptor causing internalization | P07550 | Am2.2-beta2AR cells, FAP receptor internalization, flow cytometry | response, % (no concentration beside the values) | 340,000 tested, 0.43% active | AID 504454;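 active means response above a set limit, near 3 SD of response in nonfluorescent compounds, cut at about 42% in these data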
Dynein transport – dynein cargo transport inhibition. z-score, hits read low. 220,000 tested, 0.47% active. 3617.4 mouse cells, GR-EGFP nuclear translocation imaging; test concentration mostly 20 µM; stimulated with dexamethasone, 1 µM; stronger effect = lower value;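 active means plate z-score of nuclear minus cytoplasmic receptor signal below a set negative limit, without overly bright fluorescence or cell loss, cut at about -3.5 in these data, passing the limit was not always enough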;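 further: z-score of nuclear minus cytoplasmic ring GR-EGFP intensity difference per well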
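Buffer or medium: Induction medium lacking tetracycline, stripped serum | Also added: Dexamethasone agonist, 1.0 µM final, for 30 min | Timing: 48 h induction, 1 h compound, 30 min dex at 37 °C | Detection: Formaldehyde fixation, Hoechst nuclear stain, 10x automated fluorescence imaging | Measure: Nuclear versus cytoplasmic GR-EGFP signal, averaged per well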
Mdm2 ligase inh – Mdm2 E3 ligase (human) inhibition | signal enhancement, % at 5 µM | cell-based MDM2 ubiquitination luciferase reporter, 2 h; 0 = plate control, 100 = twice control, blank-subtracted | Q00987 | 210,000 tested, 0.11% active | AID 1230;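 active means signal enhancement of 30% or more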;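 further: luminescence tracks abundance of the self-degrading MDM2-luciferase fusion protein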
Target sequence (Q00987 whole entry, looked up, the tested form may be a part): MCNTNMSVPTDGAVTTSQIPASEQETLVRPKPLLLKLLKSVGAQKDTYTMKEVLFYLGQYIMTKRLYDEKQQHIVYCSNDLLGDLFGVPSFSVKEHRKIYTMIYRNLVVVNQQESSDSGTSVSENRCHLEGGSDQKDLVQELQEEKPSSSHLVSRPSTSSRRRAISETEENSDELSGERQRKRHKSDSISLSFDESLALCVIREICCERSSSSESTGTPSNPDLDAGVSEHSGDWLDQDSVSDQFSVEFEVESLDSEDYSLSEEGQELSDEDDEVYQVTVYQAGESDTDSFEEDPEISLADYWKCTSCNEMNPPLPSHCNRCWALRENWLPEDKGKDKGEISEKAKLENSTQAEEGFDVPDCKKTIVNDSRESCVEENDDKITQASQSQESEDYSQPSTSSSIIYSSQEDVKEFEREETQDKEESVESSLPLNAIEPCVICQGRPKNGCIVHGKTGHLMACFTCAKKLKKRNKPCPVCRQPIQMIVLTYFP
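test system = mammalian cells stably expressing self-ubiquitinating, self-degrading MDM2 E3–luciferase fusion | quantity = 2000 cells/well | incubation = cell settling 4 h, compound treatment 2 h, both 37 °C | signal = luminescence with SteadyLite reagent, 15 min at room temperature | evaluation = % enhancement relative to plate controls after blank subtraction | benchmarks = plate controls and plate blanks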
UPR CHOP act – apoptotic UPR (CHOP) activation. CHO-CHOP luciferase reporter, luminescence; percent of tunicamycin response over DMSO baseline. activation, % at 10 µM. 330,000 tested, 0.34% active;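 active means at 10 µM dose, activation of 40% or more, normalized to positive control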;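 further: 100% = tunicamycin at 10 µg/mL and 0% = DMSO alone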
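System: CHO-CHOP luciferase reporter cell line; amount: 500 cells/well; buffer or medium: F12 medium containing 10% fetal bovine serum; incubation: 6 h compound exposure at 37 °C after overnight seeding; measured by: luciferase luminescence after 10 min with Steady-Glo reagent; evaluation: % reporter activation, DMSO baseline versus tunicamycin full activation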
Mdm2-MdmX inh – inhibitors of human Mdm2/MdmX interaction; O15151+Q00987; SaOS-2 split-luciferase Mdm2/MdmX complementation, luminescence; inhibition, % at 8 µM; 330,000 tested, 3% active; AID 485346;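 active means inhibition of at least 50% at 8 µM in the primary screen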
UPR XBP1 act – activators of adaptive arm of unfolded protein response (XBP1); CHO-XBP1 luciferase reporter, IRE1-XBP1 UPR activation, luminescence; percent of tunicamycin response, DMSO as zero; activation, % at 20 µM; 330,000 tested, 0.33% active;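 active means versus positive control, 20 µM dose yields 30% or more activation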;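 further: 100% = tunicamycin at 10 µg/mL and 0% = DMSO only wells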
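Material: IRE1-XBP1 luciferase reporter CHO line / Quantity: one thousand reporter cells per well / Buffer or medium: F12 with 10% serum / Compound: 20 µM single concentration, DMSO 1% / Times: 6 h treatment, 37 °C / Detection: Steady-Glo luciferase glow luminescence, 10 min after reagent addition / Benchmarks: tunicamycin high, DMSO low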
Mdm2-MdmX conf – human Mdm2/MdmX binding inhibition, confirmed. 10,000 tested, 55% active. inhibition, % at 8 µM. AID 489028. shares compounds with Mdm2-MdmX inh. luminescent assay; in the data active means inhibition above about 40%
Full FLuc ctr – counter-screen for Mdm2/MdmX inhibitors: full-length luciferase; AID 504607; SaOS-2 full-length luciferase counterscreen, luminescence; shares compounds with Mdm2-MdmX inh; inhibition, % at 8 µM; 6,200 tested, 77% active;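 active means mean inhibition at 8 µM reaching about 37%, which flags the compound as non-specific, limit read from the data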;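 further: p53-null SaOS-2 cells with luciferase driven by a doxycycline-inducible promoter; compound on cells about two nights before reading with doxycycline added after day one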
The depositor's hits bear a star. In the library only some 3.7% were active in any assay of this set; here they are far more common.

Screening Cn1c(O)c(N=NC(=S)Nc2ccccc2F)c2cc(S(=O)(=O)N3CCOCC3)ccc21 returned B2AR ag 10, Dynein transport -1.1 and Mdm2 ligase inh -4.
Screening CCCN(CC(=O)Nc1ccccc1C)C(=O)Cc1coc2cc(C)ccc12 returned B2AR ag 0, UPR CHOP act 0, Mdm2-MdmX inh 20 and UPR XBP1 act -4.
O=C(CCCn1c(=O)[nH]c2ccsc2c1=O)N1CCN(Cc2ccc3c(c2)OCO3)CC1 was read as B2AR ag -21, Dynein transport 0.89, UPR CHOP act 1, Mdm2-MdmX inh -2 and UPR XBP1 act -3.
`O=C(Nc1ccc(Cl)c(Cl)c1)Nc1cc(S(=O)(=O)N2CCOCC2)ccc1N1CCCC1` gave B2AR ag 4, Dynein transport -0.6, Mdm2 ligase inh -2, UPR CHOP act -2, Mdm2-MdmX inh 53*, UPR XBP1 act -4 and Mdm2-MdmX conf 12.
Screening CN(c1ccc(Br)cc1)S(=O)(=O)c1ccc2[nH]cc(C(=O)NCCN3CCOCC3)c(=O)c2c1 returned B2AR ag 1, UPR CHOP act -3, Mdm2-MdmX inh 8 and UPR XBP1 act -3.
O=S(=O)(c1ccc(Cl)c(NC(=S)N/N=C/c2c(F)cccc2F)c1)N1CCOCC1 was read as B2AR ag 9, Dynein transport 0.18, Mdm2 ligase inh -10, UPR CHOP act 9, Mdm2-MdmX inh 50*, UPR XBP1 act 1 and Mdm2-MdmX conf 12.
CCc1ccc(C(=O)NNC(=O)c2cc(S(=O)(=O)N(C)C)ccc2N2CCCC2)cc1 was read as B2AR ag -2, UPR CHOP act 0, Mdm2-MdmX inh -7 and UPR XBP1 act -3.
Screening CC(C)Cn1c(=O)c(C(=O)Nc2ccncc2)c(O)c2ccccc21 returned B2AR ag 2, UPR CHOP act 17, Mdm2-MdmX inh 69*, UPR XBP1 act 1, Mdm2-MdmX conf 51* and Full FLuc ctr 38*.
`CCOC(=O)c1oc2ccc(S(=O)(=O)n3nc(-c4ccc(Cl)cc4)cc3N)cc2c1C` gave B2AR ag -2, Dynein transport -0.53, Mdm2 ligase inh -5, UPR CHOP act -1, Mdm2-MdmX inh 62*, UPR XBP1 act 1, Mdm2-MdmX conf 54* and Full FLuc ctr 57*.
CC(=O)c1ccc(Oc2ncnc(N)c2[N+](=O)[O-])cc1 was read as B2AR ag 5, UPR CHOP act 0, Mdm2-MdmX inh 60*, UPR XBP1 act -6, Mdm2-MdmX conf 60* and Full FLuc ctr 45*.
Cc1cc(-c2ccc(S(=O)(=O)N(C)Cc3ccccc3)cc2)on1 was read as B2AR ag -3, UPR CHOP act 0, Mdm2-MdmX inh 9 and UPR XBP1 act -3.
`COc1ccc(CC(=O)OCC(=O)NCc2ccc(C)cc2)cc1OC` gave B2AR ag -1, UPR CHOP act 1, Mdm2-MdmX inh 9 and UPR XBP1 act -3.
For O=C(CCN1C(=O)/C(=C/c2ccccc2Cl)SC1=S)NCCc1ccc(O)cc1 the results were B2AR ag 8, UPR CHOP act -1, Mdm2-MdmX inh 78*, UPR XBP1 act -3, Mdm2-MdmX conf 39 and Full FLuc ctr 48*.
C[C@@]12CCC=C[C@H]1[C@H](c1ccc3ccccc3c1)N(Cc1ccccc1)C2=O was read as B2AR ag 9, Dynein transport -2.8, Mdm2 ligase inh 5, UPR CHOP act -1, Mdm2-MdmX inh 43 and UPR XBP1 act 0.
`CCOc1ccc(N(CC(=O)N2CCN(c3ccc(F)cc3)CC2)S(=O)(=O)c2c(C)noc2C)cc1` gave B2AR ag 5, UPR CHOP act -3, Mdm2-MdmX inh 18 and UPR XBP1 act -5.
For Cc1ccc(C)c(SCC(=O)NCC(c2ccco2)N2CCCCC2)c1 (centres undefined) the results were B2AR ag 9, UPR CHOP act -1, Mdm2-MdmX inh 6 and UPR XBP1 act -2.
Screening Cc1cc(NC(=O)CSc2nc(-c3ccco3)cc(C(F)(F)F)n2)no1 returned B2AR ag -4, Dynein transport 0.03, Mdm2 ligase inh -4, UPR CHOP act -1, Mdm2-MdmX inh 65*, UPR XBP1 act 23, Mdm2-MdmX conf 53* and Full FLuc ctr 77*.
For CCCN1C(=O)/C(=C\C=C2/Sc3ccccc3N2CCO)SC1=S the results were B2AR ag -14, Dynein transport -0.19, Mdm2 ligase inh -29, UPR CHOP act 7, Mdm2-MdmX inh 25 and UPR XBP1 act 22.
`O=C(CC1C[C@H](C(=O)N2CCOCC2)[C@@]2(CCC3CCCC3)c3[nH]c4ccccc4c3CCN2C1=O)NCCC1=CCCCC1` (some centres undefined) gave B2AR ag -6, UPR CHOP act 14, Mdm2-MdmX inh 60*, UPR XBP1 act 12 and Mdm2-MdmX conf -16.
COc1ccc(CCNC(=O)c2cc3c(=O)n4ccccc4nc3n(C3CCCCC3)c2=N)cc1 was read as B2AR ag 9, UPR CHOP act 2, Mdm2-MdmX inh 61*, UPR XBP1 act 2, Mdm2-MdmX conf 38 and Full FLuc ctr 69*.
CC1CCC2(CC1)NC(=O)N(CC(=O)N1CCOCC1)C2=O (centres undefined) was read as B2AR ag -1, UPR CHOP act -2, Mdm2-MdmX inh 1 and UPR XBP1 act -2.
Screening O=C(c1ccc(OCCN2CCCCC2)cc1)c1c(-c2ccc(O)cc2)sc2cc(O)ccc12 returned B2AR ag 14, UPR CHOP act 1, Mdm2-MdmX inh 65*, UPR XBP1 act -3 and Mdm2-MdmX conf 31.
For CC(=O)Nc1nonc1NC(C)=O the results were B2AR ag -4, Dynein transport 0.54, Mdm2 ligase inh -9, UPR CHOP act 2, Mdm2-MdmX inh -21 and UPR XBP1 act -2.
For Clc1ccc(-c2nnc3sc(-c4ccccn4)nn23)cc1 the results were Dynein transport -0.33 and Mdm2 ligase inh 14.

Source: PubChem
